# Rows were chosen to be rich in hits. Some 4.9% of all compounds tested hit in one or more screens of this group.
# STAT3 act: IL-6 driven STAT3 reporter potentiators, primary screen, U3A cells, luciferase, luminescence, MLSCN library. IL-6 STAT3-luciferase reporter; 100% = signal with IL-6 EC80 alone. activation (% of control), % at 5.6 µM. actives 0.91% (n = 190,000);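 active = activation above the screen-wide mean of compound activation plus 3 SD, cut at about 130% in these data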;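 note: 0% = background luminescence of wells with medium and substrate only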
#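 Test system: STAT3-luciferase reporter U3A cells; Detection: reporter luminescence signal; Times: 1 h compound pre-exposure, 6 h IL-6 stimulation, 37 °C; Benchmarks: IL-6-only high control; Also added: IL-6 stimulus at 33 ng/mL final.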
# STAT1 inh: STAT1 signaling inhibitors, primary screen, cell-based, HTS, luciferase reporter; AID 920, 2007; inhibition, % at 5.5 µM; NIH 3T3 STAT1-luciferase reporter, IFN-gamma, luminescence; actives 0.35% (n = 200,000);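 active = inhibition above a set limit, the mean inhibition across all tested compounds plus 3 SD, cut at about 34% in these data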;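 note: 0% = IFN-gamma with DMSO and 100% = IFN-gamma with 300 µM nifuroxazide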
# STAT3 blocker: IL-6 driven STAT3 reporter inhibitors, primary screen, U3A cells, luciferase, luminescence, MLSCN library; AID 862, 2007; inhibition, % at 5.5 µM; IL-6 STAT3-luciferase reporter; host cell line lacks STAT1; actives 0.89% (n = 190,000);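 active = inhibition above the mean inhibition across all screened compounds plus 3 SD, cut at about 44% in these data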;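 note: 0% = DMSO only wells and 100% = 100 µM nifuroxazide control wells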
# STAT1 activator: STAT1 signaling activators, primary screen, cell-based, HTS, luciferase reporter; NIH 3T3 STAT1-luciferase reporter, IFN-gamma, luminescence; 100% = IFN-gamma alone, no compound; activation (% of control), % at 5.5 µM; actives 2.6% (n = 200,000); AID 932, 2007;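 active = activation above the screen-wide mean activation plus 3 SD, cut at about 130% in these data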;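 note: raw ratio to IFN-gamma control signal so 100% means no change and 0% no light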
# FLuc inhib CS: firefly luciferase enzyme inhibitors, primary screen, artefact control for luciferase-based inhibitor screens, biochemical, luminescence, ATPLite; Luciferin 4-monooxygenase (Photinus pyralis), P08659; 10 min; inhibition, % at 10 µM; actives 1.5% (n = 200,000); AID 1006, 2008;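 active = inhibition above about 50% when tested at 10 µM, limit read from the data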
# Target sequence (P08659 whole entry, looked up): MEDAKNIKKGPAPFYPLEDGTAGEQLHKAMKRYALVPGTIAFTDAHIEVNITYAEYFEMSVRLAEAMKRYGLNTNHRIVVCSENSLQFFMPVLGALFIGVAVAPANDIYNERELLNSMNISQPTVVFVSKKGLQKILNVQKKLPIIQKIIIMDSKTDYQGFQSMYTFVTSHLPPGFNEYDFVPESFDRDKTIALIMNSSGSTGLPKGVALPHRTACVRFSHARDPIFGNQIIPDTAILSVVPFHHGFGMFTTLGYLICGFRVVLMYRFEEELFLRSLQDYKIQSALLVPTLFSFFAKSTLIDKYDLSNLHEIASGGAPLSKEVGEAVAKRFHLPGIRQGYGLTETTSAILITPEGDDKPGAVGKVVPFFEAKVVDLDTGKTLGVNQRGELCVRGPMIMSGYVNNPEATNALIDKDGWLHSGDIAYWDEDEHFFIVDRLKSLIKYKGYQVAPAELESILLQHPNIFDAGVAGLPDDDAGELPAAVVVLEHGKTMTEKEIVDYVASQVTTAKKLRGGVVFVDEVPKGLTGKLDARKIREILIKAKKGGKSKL
# FLuc act counter: FLuc activators, initial screening, artefact control for FLuc-dependent activation tests, biochemical, ATPlite luminescence; activation factor at 10 µM; 200,000 tested, under 10 active; Luciferin 4-monooxygenase (Photinus pyralis), P08659; ATPlite luciferase biochemical, 10 min; 0 = ATP-free wells, 1 = DMSO control; AID 1027, 2008;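 active = luciferase activation factor, scaled between plate controls, of at least 2 with compound at 10 µM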
#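 Material: Luciferase/luciferin reagent mix; Doses: test compounds dosed from 2 mM stocks in 100% DMSO; Schedule: 10 min incubation after luciferase reagent addition, room temperature; Measured by: luminescence from luciferase reaction; Read-out: luminescence gain marking luciferase activators.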
# STAT1 activ conf: STAT1 signaling activators, confirmation, cell-based, HTS, luciferase reporter | actives 97% (n = 1,200) | NIH 3T3 STAT1-luciferase reporter, IFN-gamma potentiation, luminescence; 100% = IFN-gamma EC80 alone, no compound | shares compounds with STAT1 activator | activation (% of control), % at 5.7 µM | AID 1262, 2008;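 active = activation above a set limit carried over from the earlier primary STAT1 screen, cut at about 140% in these data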;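 note: simple ratio to median IFN-gamma plus DMSO wells so 0% means no light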
# NFkB act STAT1ct: NF-kB reporter activators, TNF-alpha stimulated, counter-screen for STAT1 activator project, cell-based, HEK293T, luciferase luminescence. shares compounds with STAT1 activator. 100% = TNF-alpha with vehicle only. activation (% of control), % at 5.7 µM. actives 43% (n = 1,200). AID 1306, 2008;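 active = activation above the mean of solvent-only control wells plus 3 SD, set per campaign, cut at about 130% in these data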;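 note: TNF-alpha given at a submaximal dose yielding about 80% of full reporter signal; values are well signal over median control so 100% means no change and 0% no light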
# STAT3 act STAT1c: STAT3 reporter activation by STAT1 hits, confirmation, counter-screen for STAT1 activator project, U3A cells, luciferase, luminescence | shares compounds with STAT1 activator | actives 46% (n = 1,200) | IL-6; cells lack STAT1; 100 = IL-6 alone, no compound effect | activation (% of control), % at 5.7 µM | AID 1316, 2008;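 active = activation above the solvent-only control well mean plus 3 SD, set per plate batch, cut at about 110% in these data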;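 note: 0% = no luminescence and 100% = median IL-6 plus DMSO wells; higher means more STAT3 reporter activation so hits are non-selective activators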
# Active calls of the source: *; . = no result shown.
SMILES,STAT3 act,STAT1 inh,STAT3 blocker,STAT1 activator,FLuc inhib CS,FLuc act counter,STAT1 activ conf,NFkB act STAT1ct,STAT3 act STAT1c
CS(=O)(=O)c1cnc2c(-c3ccc(F)cc3)cnn2c1N,107.6,-69.2,-1.1,161.9*,45.5,0.5,188.8*,125.4,106.2
O=C(Nc1cccc([N+](=O)[O-])c1)Nc1ccc2c(c1)OCCO2,98.9,-63.1,5.0,155.7*,35.6,0.6,195.5*,137.1*,136.3*
COc1ccc(-n2c(SCC(=O)N3CCc4ccccc43)nnc2-c2c[nH]c3ccccc23)cc1,100.1,-4.5,-0.2,104.1,-7.3,1.1,.,.,.
Oc1ccc(-c2csc(-c3ccccc3)n2)cc1O,96.6,-57.6,6.9,151.3*,7.4,0.9,166.0*,109.4,105.7
CC(=O)c1sc(NC(=O)c2ccccc2F)nc1C,76.6,-24.2,35.6,121.9,44.2,0.6,.,.,.
CC(C)(C)[C@H]1C=C(C(=O)NC2CC2)O[C@@H](OCCCCO)C1,.,2.3,.,99.3,-0.9,1,.,.,.
CC(=O)Nc1cccc(-c2csc(Nc3ccc(C)cn3)n2)c1,79.1,-128.0,23.6,216.8*,70.7*,0.3,329.1*,139.4*,99.2
CCOc1ccc(C(=O)NNC2CC(=O)N(Cc3ccc(Cl)cc3)C2=O)cc1OC (stereo not given),97.1,-4.9,7.1,102.7,-7.5,1.1,.,.,.
O=C(CNC(=S)N(CCCN1CCOCC1)Cc1cccs1)N1CCCCCC1,96.5,-7.1,9.0,108.4,-9.3,1.1,.,.,.
CC(=O)Nc1ccc(-c2csc(Nc3cccc(C)n3)n2)cc1,96.6,-66.2,9.2,159.9*,-6.2,1.1,183.9*,129.1,100.0
CCOC(=O)c1sc(NC(=S)NC(=O)c2ccccc2)nc1C,131.1,-29.2,-35.8,125.6,37.4,0.6,.,.,.
N#CC1(c2ccc(NC(=O)c3ccccc3F)cc2)CCCC1,72.7,-67.6,34.8,161.3*,64.0*,0.4,228.3*,132.9,104.1
O=C(Nc1ccc2c(c1)CCC2)Nc1ccc2c(c1)OCO2,108.5,-65.9,-6.6,159.7*,13.8,0.9,167.4*,121.1,110.9*
Cc1ccc(CNC(=O)CNC(=S)N(Cc2ccccc2)Cc2ccccc2F)cc1,101.1,19.3,5.5,80.9,-6.2,1.1,.,.,.
Nc1c(C(=O)O)cnc2c(-c3ccc(Cl)cc3)cnn12,107.1,-104.0,4.4,194.0*,58.4*,0.4,219.3*,131.9,152.1*
CNc1ccc(S(=O)(=O)NCC(=O)OCC(=O)Nc2cccc(Cl)c2Cl)cc1[N+](=O)[O-],99.5,10.2,0.5,90.9,-6.4,1.1,.,.,.
CSC(=Nc1cccc(C)c1)NC#N,112.0,-5.5,-16.5,105.3,-1.3,1,.,.,.
O=C1CCCC(=O)C1C(=O)C1CCN(S(=O)(=O)c2ccccc2)CC1,100.8,-2.4,9.6,100.6,-1.7,1,.,.,.
Cc1cc(=O)[nH]c(N/N=C/c2cccc([N+](=O)[O-])c2)n1,102.0,0.0,-6.9,100.0,0.1,1,.,.,.
N#C/C(=C/c1cn(CC(=O)O)c2ccccc12)C(=O)NCc1ccccc1,102.9,5.7,-2.9,95.3,2.6,1,.,.,.
O=C(Nc1ncc(Cc2ccccc2Cl)s1)C1CCCO1 (stereo not given),121.8,-55.1,-25.4,150.8*,6.1,0.9,166.5*,133.9*,148.8*
c1cncc(CSc2ccc(-c3cccnc3)nn2)c1,103.2,-1.1,1.2,100.9,8.2,0.9,.,.,.
COc1ccc2nc(Nc3ccc4c(c3)OCO4)sc2c1,91.4,-56.7,12.5,151.9*,12.7,0.9,162.1*,127.8,100.1
Fc1cccc(NCc2cn3ccccc3n2)c1,101.4,-75.6,1.8,169.4*,8.5,0.9,193.6*,130.3,112.6*
COc1ccc(NC(=O)COC(=O)C2CCC(C(C)(C)C)CC2)c([N+](=O)[O-])c1 (stereo not given),102.7,3.1,-1.0,97.3,-5.0,1.1,.,.,.
SMILES,STAT3 act,STAT1 inh,STAT3 blocker,STAT1 activator,FLuc inhib CS,FLuc act counter,STAT1 activ conf,NFkB act STAT1ct,STAT3 act STAT1c
c1ccc(-c2noc(C34CC5CC(CC(C5)C3)C4)n2)cc1,100.0,-4.6,4.5,104.3,-0.5,1,.,.,.
O=C(N/N=C/c1cccc([N+](=O)[O-])c1)c1cccs1,98.1,-19.0,3.1,117.0,34.4,0.7,.,.,.
c1ccc(-n2nnc(-c3cccnc3)n2)cc1,.,-53.6,.,151.6*,24.8,0.8,164.6*,125.8,102.7
Nc1ccc(O)c(-c2nc3ccccc3s2)c1,129.9,-30.7,-27.0,127.9,21.4,0.8,.,.,.
O=C(Nc1ccc2c(c1)OCCO2)c1cccs1,105.2,-59.4,-7.4,152.9*,69.6*,0.3,172.9*,125.2,107.6
O=C1c2ccccc2C(=O)N1Cc1cnc(N2CCN(c3ccccc3)CC2)s1,93.5,-7.1,12.5,103.7,-3.1,1,.,.,.
O=C(c1ccc(F)cc1)c1cc2ccccc2o1,96.8,-61.9,6.3,156.7*,26.2,0.7,174.3*,129.3,102.9
CCn1c(C2CCN(Cc3ccccc3)CC2)n[nH]c1=S,96.5,-0.6,14.0,98.9,-6.1,1.1,.,.,.
O=C(O)/C=C/c1ccccc1Oc1ccc(Cl)cc1Cl,96.0,0.6,9.3,99.3,-2.3,1,.,.,.
Cn1c(C(=O)Nc2ccc3c(c2)OCO3)cc2sccc21,126.0,-101.7,-26.3,193.0*,53.2*,0.5,210.4*,146.7*,141.6*
N/C(=N\OC(=O)c1ccc2c(c1)OCO2)c1ccc(Cl)cc1,112.6,-59.0,-10.6,152.7*,83.8*,0.2,187.1*,129.9,102.5
Cc1cnc(NC(=O)Nc2ccc(Cl)cc2)s1,113.6,-208.4,-16.0,296.5*,44.8,0.6,281.6*,138.0*,141.5*
